Reference: ChEMBL document CHEMBL1122710, “6-Methylangelicins: a new series of potential photochemotherapeutic agents for the treatment of psoriasis” (J Med Chem, 1984)
“And” between values parts separate entries of the source, which are not always exact repeats. Equal entries are not always repeated. Each block holds one molecule with its values, some of them ahead of it. The source made the active and inactive calls. The rule behind the calls is not given here.

Tests used:
[1] = test system: Nucleic Acid; assay: Compound was evaluated for the binding parameter by determining rate constant; type: nucleic-acid assay; settings: Bos taurus
[2] = test system: Nucleic Acid; assay: (§1) Compound was evaluated for the association constant to an isolated site of DNA; type: nucleic-acid assay; design: unit not given here; settings: Bos taurus
[3] = species on record: Mus musculus; assay: Compound was evaluated for 50% inhibition of DNA synthesis in Ehrlich ascites tumor cells by irradiation (365 nM) at 1.9 x 10e -5M incubated with [3H]thymidine at 37 degree C (p 0.05); type: functional
Summary of the method: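 Ehrlich ascites tumor cells (2×10^7 cells/mL in Hanks' solution) are irradiated on ice with the compound present, using an HPW 125 lamp at 20 cm. 2×10^6 cells are then pulsed with 1 μCi [3H]thymidine for 15 min at 37 °C. TCA-insoluble counts are taken as % of untreated controls, at least duplicates per dose. UV-A dose for 50% inhibition is derived by probit analysis.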

[4] = test system: Nucleic Acid; assay: Compound was evaluated for the binding parameter by determining the number of nucleotides occluded by a bound angelicin (n); type: nucleic-acid assay; settings: Bos taurus
[5] = test system: Nucleic Acid; assay: (§2) Compound was evaluated for the frequency of the binding site that is the number of molecules bound to every nucleotide (1/n); type: nucleic-acid assay; settings: Bos taurus
[6] = Percentage of clearance of psoriatic lesions by 8-methoxypsoralen (8-MOP) for comparison at dose of 8 J/cm e2 ultraviolet-A radiation; type: ADME, organism-based; settings: in vivo
Summary of the method: (§3)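 Psoriasis patients, with 4×4 cm skin areas per treatment. Ethanolic solution (0.1% w/v) is applied topically to 5 μg/cm² and left to evaporate. After 20 min, the area is irradiated with a UV-A fluorescent PUVA lamp. Starting dose is 2.5 J/cm², increased up to 13 J/cm² by skin tolerance. Control areas get compound without UV-A, or UV-A alone.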

[7] = species on record: Homo sapiens; assay: Pigmentation capacity of 8-methoxypsoralen (8-MOP) for comparison at dose of 6 J/cm e2 ultraviolet-A radiation in patient; + = moderate; type: functional, organism-based; summary of the method: as §3
[8] = Percentage of clearance of psoriatic lesions by the compound at dose of 8 J/cm e2 ultraviolet-A radiation; type: ADME, organism-based; settings: in vivo; summary of the method: as §3
[9] = Percentage of clearance of psoriatic lesions by the compound at dose of 4 J/cm e2 ultraviolet-A radiation; type: ADME, organism-based; settings: in vivo; summary of the method: as §3
[10] = species on record: Homo sapiens; assay: (§4) Number of treatments at dose of 6 J/cm e2 ultraviolet-A radiation; type: functional; summary of the method: as §3
[11] = species on record: Homo sapiens; assay: Erythema induction by 8-methoxypsoralen (8-MOP) for comparison at dose of 8 J/cm e2 ultraviolet-A radiation in patient, +=moderate; type: functional, organism-based; summary of the method: as §3
[12] = species on record: Homo sapiens; assay: Pigmentation capacity of 8-methoxypsoralen (8-MOP) for comparison at dose of 10 J/cm e2 ultraviolet-A radiation in patient; +=moderate; type: functional, organism-based; summary of the method: as §3
[13] = Percentage of clearance of psoriatic lesions by the compound at dose of 6 J/cm e2 ultraviolet-A radiation; type: ADME, organism-based; settings: in vivo; summary of the method: as §3
[14] = species on record: Homo sapiens; assay: Number of treatments at dose of 8 J/cm e2 ultraviolet-A radiation; type: functional; summary of the method: as §3
[15] = species on record: Homo sapiens; assay: Erythema induction by the compound at dose of 4 J/cm e2 ultraviolet-A radiation in patient; - = absent; type: functional, organism-based; summary of the method: as §3
[16] = species on record: Homo sapiens; assay: Pigmentation capacity at dose of 6 J/cm e2 ultraviolet-A radiation in patient; + = moderate; type: functional, organism-based; summary of the method: as §3
[17] = species on record: Homo sapiens; assay: Pigmentation capacity of 8-methoxypsoralen (8-MOP) for comparison at dose of 8 J/cm e2 ultraviolet-A radiation in patient; +=moderate; type: functional, organism-based; summary of the method: as §3
[18] = species on record: Homo sapiens; assay: Erythema induction by the compound at dose of 10 J/cm e2 ultraviolet-A radiation in patient; - = absent; type: functional, organism-based; summary of the method: as §3
[19] = species on record: Homo sapiens; assay: Erythema induction by the compound at dose of 6 J/cm e2 ultraviolet-A radiation in patient; - = absent; type: functional, organism-based; summary of the method: as §3
[20] = species on record: Homo sapiens; assay: Number of treatments at dose of 4 J/cm e2 ultraviolet-A radiation (patient); type: functional; summary of the method: as §3
[21] = Percentage of clearance of psoriatic lesions by 8-methoxypsoralen (8-MOP) for comparison at dose of 10 J/cm e2 ultraviolet-A radiation; type: ADME, organism-based; settings: in vivo; summary of the method: as §3
[22] = Percentage of clearance of psoriatic lesions by the compound at dose of 10 J/cm e2 ultraviolet-A radiation; type: ADME, organism-based; settings: in vivo; summary of the method: as §3
[23] = species on record: Homo sapiens; assay: Erythema induction by the compound at dose of 8 J/cm e2 ultraviolet-A radiation in patient; - = absent; type: functional, organism-based; summary of the method: as §3
[24] = species on record: Homo sapiens; assay: Pigmentation capacity of 8-methoxypsoralen (8-MOP) for comparison at dose of 4 J/cm e2 ultraviolet-A radiation in patient; - = absent; type: functional, organism-based; summary of the method: as §3
[25] = Percentage of clearance of psoriatic lesions by 8-methoxypsoralen (8-MOP) for comparison at dose of 6 J/cm e2 ultraviolet-A radiation; type: ADME, organism-based; settings: in vivo; summary of the method: as §3
[26] = species on record: Homo sapiens; assay: Number of treatments at dose of 10 J/cm e2 ultraviolet-A radiation; type: functional; summary of the method: as §3
[27] = species on record: Homo sapiens; assay: as §4; type: functional; summary of the method: as §3; remark: listed apart in the source
[28] = Percentage of clearance of psoriatic lesions by the compound at dose of 9 J/cm e2 ultraviolet-A radiation; type: ADME, organism-based; settings: in vivo; summary of the method: as §3
[29] = species on record: Homo sapiens; assay: Erythema induction by the compound at dose of 9 J/cm e2 ultraviolet-A radiation in patient; - = absent; type: functional, organism-based; summary of the method: as §3
[30] = species on record: Homo sapiens; assay: Pigmentation capacity at dose of 9 J/cm e2 ultraviolet-A radiation in patient; + = moderate; type: functional, organism-based; summary of the method: as §3
[31] = species on record: Homo sapiens; assay: Pigmentation capacity at dose of 8 J/cm e2 ultraviolet-A radiation in patient; + = moderate; type: functional, organism-based; summary of the method: as §3
[32] = species on record: Homo sapiens; assay: Number of treatments at dose of 9 J/cm e2 ultraviolet-A radiation; type: functional; summary of the method: as §3
[33] = Percentage of clearance of psoriatic lesions by 8-methoxypsoralen (8-MOP) for comparison at dose of 9 J/cm e2 ultraviolet-A radiation; type: ADME, organism-based; settings: in vivo; summary of the method: as §3
[34] = species on record: Bos taurus; assay: as §2
[35] = species on record: Bos taurus; assay: as §1

SMILES: Cc1cc(=O)oc2c1cc(C)c1occc12
- Rate constant [1]: 0.0523 min⁻¹
- K [2]: 2990
- ID50 [3]: 4e+18 quanta
- Activity [4]: 15.9
- Activity [5]: 0.063

SMILES: O=c1ccc2ccc3occc3c2o1 [ANGELICIN]
- Rate constant [1]: 0.011 min⁻¹
- K [2]: 560
- ID50 [3]: 2.5e+19 quanta
- Activity [4]: 15.9
- Activity [5]: 0.063

SMILES: Cc1c(C)c2occc2c2oc(=O)ccc12
- ID50 [3]: 3e+19 quanta

SMILES: COc1c2occc2cc2ccc(=O)oc12 [METHOXSALEN]
- Rate constant [1]: 0.031 min⁻¹
- K [2]: 736
- ID50 [3]: 1.38e+19 quanta
- Activity [4]: 7.81
- Activity [5]: 0.128

The next lines start with results.

- Rate constant [1]: 0.03 min⁻¹
- K [2]: 1980
- Activity [4]: 12.8
- Activity [5]: 0.078
SMILES: Cc1cc2c(o1)c(C)cc1ccc(=O)oc12
- ID50 [3]: 1.19e+19 quanta

- Rate constant [1]: 0.0702 min⁻¹
- K [2]: 3310
- Activity [4]: 22.2
- Activity [5]: 0.045
SMILES: Cc1cc2c(o1)c(C)cc1c(C)cc(=O)oc12
- ID50 [3]: 3.87e+18 quanta

- Lesion_Clearance [6]: 75%
- Rate constant [1]: 0.133 min⁻¹
- Lesion_Clearance [8]: 100%
- K [2]: 10100
- Lesion_Clearance [9]: 95%
- Lesion_Clearance [13]: 100%
- Activity [4]: 11
- Lesion_Clearance [21]: 90%
- Activity [5]: 0.091
- Lesion_Clearance [22]: 90%
- Lesion_Clearance [25]: 80% and 85%
SMILES: Cc1cc(=O)oc2c1cc(C)c1occ(C)c12
- Pigmentation capacity [7]: moderate
- Activity [10]: 9
- Erythema induction [11]: moderate
- Pigmentation capacity [12]: moderate
- ID50 [3]: 6e+16 quanta
- Activity [14]: 11
- Erythema induction [15]: inactive
- Pigmentation capacity [16]: moderate
- Pigmentation capacity [17]: moderate
- Erythema induction [18]: inactive
- Erythema induction [19]: inactive
- Activity [20]: 11
- Erythema induction [23]: inactive
- Pigmentation capacity [24]: inactive
- Activity [26]: 15
- Activity [27]: 9

- Rate constant [1]: 0.023 min⁻¹
- K [2]: 3730
- Activity [4]: 14.3
- Activity [5]: 0.07
SMILES: Cc1cc2c(o1)c(C)c(C)c1ccc(=O)oc12
- ID50 [3]: 3e+19 quanta

- Lesion_Clearance [6]: 85%
- Rate constant [1]: 0.099 min⁻¹
- Lesion_Clearance [8]: 100%
- K [2]: 6300
- Lesion_Clearance [28]: 90%
- Activity [4]: 16.4
- Activity [5]: 0.061
- Lesion_Clearance [33]: 70%
SMILES: Cc1cc2ccc(=O)oc2c2c(C)coc12
- ID50 [3]: 2.2e+18 quanta
- Activity [14]: 15
- Erythema induction [29]: inactive
- Pigmentation capacity [30]: moderate
- Pigmentation capacity [31]: moderate
- Erythema induction [23]: inactive
- Activity [32]: 15

- Rate constant [1]: 0.036 min⁻¹
- Activity [34]: 0.048
- Activity [4]: 20.8
- K [35]: 925
SMILES: Cc1cc2ccc(=O)oc2c2ccoc12
- ID50 [3]: 2.63e+19 quanta
